# UCH37 DUB inh – inhibitors of human UCH37 deubiquitinase, primary screen, biochemical, Ub-AMC cleavage, fluorescence | purified proteasome/UCH37 | inhibition, % (no concentration beside the values) | Ubiquitin carboxyl-terminal hydrolase isozyme L5 (Homo sapiens), Q9Y5K5 | AID 588478, 2011 | 0.33% of 330,000 active;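 active = mean inhibition over replicate wells above about 20%, limit read from the data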;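 also: 0% = compound-free wells with enzyme and 100% = wells lacking proteasome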
# Target sequence (Q9Y5K5 whole entry, looked up): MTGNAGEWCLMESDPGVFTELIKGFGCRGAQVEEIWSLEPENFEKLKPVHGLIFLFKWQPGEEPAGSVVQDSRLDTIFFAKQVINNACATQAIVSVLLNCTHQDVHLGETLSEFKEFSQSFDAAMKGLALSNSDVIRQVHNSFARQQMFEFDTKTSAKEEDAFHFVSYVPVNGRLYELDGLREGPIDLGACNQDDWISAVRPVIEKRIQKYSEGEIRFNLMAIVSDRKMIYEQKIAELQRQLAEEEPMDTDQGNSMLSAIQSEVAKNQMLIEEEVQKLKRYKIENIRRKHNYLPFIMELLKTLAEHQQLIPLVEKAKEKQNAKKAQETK
#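 Material: Human UCH37 enzyme supplied as purified proteasome complex | Schedule: 30 min compound-proteasome preincubation then 25 min substrate reaction, room temperature | Detection: AMC fluorescence from Ub-AMC cleavage, excitation 355 nm, emission 460 nm | Benchmarks: Wells without proteasome as full block, compound-free enzyme plus substrate as uninhibited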
# PLCg1 inh – PLC-gamma1 enzyme inhibitors, primary screen, biochemical, fluorescence, purified enzyme; AID 720700, 2013; 0.84% of 370,000 active; 1-phosphatidylinositol 4,5-bisphosphate phosphodiesterase gamma-1 (Homo sapiens), P19174; fluorogenic substrate; inhibition, % at 12.2 µM; in the data active = inhibition above about 9.5%
# Rpn11 block – Rpn11 (PSMD14) deubiquitinase inhibitors, primary screen, biochemical, fluorescence polarization, uHTS | human 26S proteasome, Ub4-pepOG fluorescence polarization; 20S core pre-blocked with epoxomicin | 26S proteasome non-ATPase regulatory subunit 14 (Homo sapiens), O00487 | AID 588493, 2011 | 0.59% of 360,000 active | inhibition, % at 20 µM;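 active = inhibition at 20 µM, scaled to each plate's controls, above about 33%, limit read from the data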
# Target sequence (O00487 whole entry, looked up): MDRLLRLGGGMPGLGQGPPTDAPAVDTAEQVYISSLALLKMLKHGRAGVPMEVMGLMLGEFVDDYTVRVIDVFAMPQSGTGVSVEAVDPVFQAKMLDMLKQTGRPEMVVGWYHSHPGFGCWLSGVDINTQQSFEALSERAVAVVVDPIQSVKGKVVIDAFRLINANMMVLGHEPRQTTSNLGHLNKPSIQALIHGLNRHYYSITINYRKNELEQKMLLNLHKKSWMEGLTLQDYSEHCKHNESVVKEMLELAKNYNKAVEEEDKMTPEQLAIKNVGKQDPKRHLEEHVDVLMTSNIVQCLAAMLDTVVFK
# PLCb3 inh – human PLC-beta3 inhibitors, primary screen, biochemical, fluorescence | 1-phosphatidylinositol 4,5-bisphosphate phosphodiesterase beta-3 (Homo sapiens), Q01970 | Purified PLC-beta3, fluorogenic substrate | inhibition, % at 12.2 µM | 0.18% of 370,000 active;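 also: 0% = median of compound wells on plate and 100% = full blocker control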
# PLCg1 ctr – PLC-gamma1 enzyme inhibitors, counter-screen for PLC-beta3 inhibitor project, biochemical, fluorescence. shares compounds with PLCg1 inh. purified PLC-gamma1, fluorogenic substrate. inhibition, % at 12.3 µM. 3.1% of 3,300 active. AID 743258, 2014; in the data active = inhibition above about 9.5%
# PLCb3 confirm – PLC-beta3 inhibitor confirmation, biochemical, fluorescence, purified enzyme. fluorogenic substrate fluorescence. 1% of 3,300 active. inhibition, % at 12.3 µM. shares compounds with PLCg1 inh
# * hit, by the source's call; . = no result given. This is a sample that favours compounds with a hit; in the whole collection about 1.7% have one here. Rule as the data show it, unless noted: active = inhibition above about 11%; inactive = the rest.
SMILES,UCH37 DUB inh,PLCg1 inh,Rpn11 block,PLCb3 inh,PLCg1 ctr,PLCb3 confirm
CNC(=S)N(C)N=C1C(=O)N(Cc2c(Cl)cccc2Cl)c2ccccc21,-0.1,.,.,.,.,.
CC(C)c1ccccc1NC(=O)COC(=O)c1c2c(nc3ccccc13)CCN(Cc1ccccc1)C2,-5.7,-35.9,21.7,-41.8,.,.
CN(C)c1ccc(CNC(=O)C2(C)Cc3c(-c4cccc(C(N)=O)c4)ccnc3O2)cc1 (stereo not drawn),.,10.0*,-5.0,-0.4,-4.9,-3.4
O=S(=O)(NN=C1CCCc2ccccc21)c1ccc(Br)cc1,4.3,.,.,.,.,.
O=C(Nc1cccc(Br)c1)Oc1cccc2cccnc12,.,-2.2,-0.1,-2.1,.,.
CCN(CC)c1ccc(NC(=O)CSc2nc3ccccc3c(=O)n2-c2ccc(C)cc2)cc1,.,11.8*,.,8.5,-6.6,-3.9
C=C(C)CNC(=S)NN=Cc1ccco1,5.6,.,.,.,.,.
Clc1cccc2sc(N3CCN(c4ccccc4)CC3)nc12,-0.9,10.7*,4.2,2.8,-2.2,1.3
O=C(Nc1ccc(F)c(Cl)c1)c1cc(C2CCCN(S(=O)(=O)c3cccc4cccnc34)C2)on1 (stereo not drawn),.,0.6,1.1,11.2*,-8.5,-4.5
CC(=O)Nc1ccc(-c2ccnc3c2CC(C)(C(=O)NCc2ccc(N4CCN(C)CC4)cc2)O3)cc1 (stereo not drawn),.,-0.1,-0.7,11.0*,-2.2,1.3
COc1ccccc1C=Nn1c(C)nnc1-n1nc(C)cc1C,1.6,.,.,.,.,.
Cc1ccc(-c2nnn(CC(=O)Nc3ccccc3N3CCOCC3)n2)cc1,1.9,10.5*,1.8,4.9,-2.4,1.2
COc1ccc(S(=O)(=O)NCC(c2ccco2)N2CCc3ccccc32)cc1 (stereo not drawn),1.1,10.7*,2.3,2.5,-2.7,0.0
COc1ccc(CC(=O)NN=C(C)c2cccnc2)cc1,1.3,.,.,.,.,.
O=C(NCCNC(=O)c1cc(OCC(F)(F)F)ccc1OCC(F)(F)F)Nc1ccc(Cl)cc1,0.7,3.9,.,4.9,.,.
CCC(=O)Nc1cc(C(=O)OCC(=O)c2ccccc2Cl)ccc1C,2.3,12.9*,-1.7,-1.5,1.9,1.6
Cc1cc(NN=Cc2ccc(O)cc2O)c2ccccc2n1,-11.5,.,.,.,.,.
O=C(NCc1n[nH]c(=S)n1-c1cccc(C(F)(F)F)c1)c1ccc(S(=O)(=O)N2CCCCC2)cc1,-1.2,11.5*,-0.8,2.5,1.3,-4.3
COCC(O)CSc1c([N+](=O)[O-])nc(C)n1Cc1ccc(OC)c([N+](=O)[O-])c1 (stereo not drawn),0.1,10.2*,-4.7,2.5,7.4,4.8
CC(=NOC(=O)c1ccc(OC(C)C)cc1)c1ccc(C)c(C)c1,3.0,.,.,.,.,.
CN(C)c1ccc(/C=N/NC(=O)c2nonc2N)cc1[N+](=O)[O-],.,9.8*,-2.8,2.4,-3.2,4.9
COCCCNC(=O)CCc1nc(-c2ccccc2Cl)no1,4.6,10.8*,-0.7,8.2,-4.4,-0.2
O=C(O)c1cccc2cc(-c3ccccc3)oc(=O)c12,-260.8,-44.0,4.5,-59.5,.,.
CCOC(=O)N1CCN(C(=O)CN(c2cccc(C)c2)S(=O)(=O)c2ccc(C)cc2)CC1,3.9,19.6*,1.3,2.3,-15.3,-1.3
COC(=O)COc1nc(C)c2c(c1C#N)CC(C)(C)OC2,3.3,0.7,-0.6,10.9*,4.3,6.2
SMILES,UCH37 DUB inh,PLCg1 inh,Rpn11 block,PLCb3 inh,PLCg1 ctr,PLCb3 confirm
Cc1ccc(S(=O)(=O)N2[C@@H](c3ccc(Cl)cc3)C(C(=O)O)=CC[C@H]2c2ccc(Cl)cc2)cc1,-0.9,9.8*,3.5,-7.5,-4.2,-4.5
CCCOc1ccc(-c2cn3ccccc3n2)cc1[N+](=O)[O-],3.5,0.6,6.6,2.5,.,.
COc1cccc(C=NNc2nc3ccccc3[nH]2)c1O,5.0,.,.,.,.,.
COc1ccc(C(C)=N/N=C2/NC(=O)CC(C(=O)O)S2)cc1F (stereo not drawn),8.9,.,.,.,.,.
CC(C)(C)c1ccc(C(=O)Nc2ccc(S(N)(=O)=O)cc2)cc1,.,-1.9,-1.6,-8.6,.,.
O=C(CCCCCNC(=O)c1ccccc1)NN=Cc1ccccc1,4.5,.,.,.,.,.
Cc1cc(C(=O)N2CCC2(C)C(=O)Nc2ccc3[nH]ncc3c2)nn1C (stereo not drawn),.,2.9,-6.7,15.3*,-7.0,-4.8
CCN(CC)S(=O)(=O)c1ccc(NCC2COc3ccccc3O2)c([N+](=O)[O-])c1 (stereo not drawn),7.7,12.2*,3.1,-1.7,-0.3,3.7
COC(=O)C(NC(=O)CCc1c(C)nc2ncnn2c1C)C(C)C (stereo not drawn),1.9,9.7*,2.2,3.1,-5.2,0.1
C=C(C)Cn1c(SCC(=O)NN=Cc2cccc(O)c2)nc2ccccc2c1=O,2.1,.,.,.,.,.
Cc1cc(C)nc(NN=C/C=C/c2ccccc2)n1,10.0,.,.,.,.,.
CNC(=S)NN=Cc1cn(Cc2ccc(C)cc2)c2ccccc12,0.9,.,.,.,.,.
CCOC(=O)NN=Cc1cc(C)n(-c2ccccc2)c1C,-2.0,.,.,.,.,.
Cc1c(CCOC(=O)C23CC4CC(CC(C)(C4)C2)C3)sc[n+]1CC(=O)c1ccccc1,3.8,12.1*,11.9,2.1,0.6,1.1
Cc1ccc(CNCc2ccco2)cc1,3.9,-0.4,7.7,-6.5,.,.
Cc1ccc(COc2ccc(/C=N/O)cc2)cc1,.,1.5,-4.8,-1.5,.,.
COC(=O)[C@]12C[C@H](CC(=O)N3CCN(C(=O)c4ccco4)CC3)C(=O)N(Cc3ccc(Cl)cc3Cl)C1=C[C@H](COCc1ccccc1)O[C@@H]2C,.,13.0*,.,-0.7,-3.7,-2.2
O=C(O)C[C@H]1c2cc(F)ccc2S(=O)(=O)N1C1CCCC1,2.6,10.1*,4.3,1.1,6.1,5.2
CC(C)Cn1c(N)c(C(=O)COC(=O)c2cc(C3CC3)nc3ccccc23)c(=O)n(C)c1=O,-0.1,-1.6,.,-10.3,.,.
Cc1onc(-c2c(Cl)cccc2Cl)c1C(=O)Nn1cnnc1,2.1,0.2,4.5,0.1,.,.
COc1ccc(N2CCN(C(=O)C(=O)c3c[nH]c4ccccc34)CC2)cc1,4.4,9.8*,1.5,-2.1,-4.4,-1.2
O=C(c1ccc2snnc2c1)N1CCN(c2ccccn2)CC1,2.0,14.9*,0.6,6.2,-5.4,0.0
CC(C)(C)c1cc(-c2ccccc2)n[nH]1,1.7,10.6*,-4.3,-1.8,-1.4,-0.6
CCOc1ccc(C2C(C(=O)Nc3ccccc3)=C(C)N=c3sc(=Cc4cccc(OCC(=O)O)c4)c(=O)n32)cc1 (stereo not drawn),3.5,.,.,.,.,.
Cc1csc(NC(=O)c2ccc(Br)s2)n1,4.1,-12.6,14.4,-24.2,.,.
O=C(CSc1ccc(-c2cccc([N+](=O)[O-])c2)nn1)N1CCCCC1,1.7,13.9*,-5.2,0.4,-1.6,2.6

# Screening data (PubChem)
